Most compounds without a hit are left out; they make up all but 3.4% or so of the library.
AF4-AF9 inh: blocks AF4 peptide binding to human AF9 | P42568 | AlphaScreen, biotin-AF4 peptide binding to FLAG-AF9 | inhibition, % at 10 µM | hit rate 0.47% among 350,000;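 active = every replicate reaching a set inhibition limit, whatever the replicate mean, cut at about 25% in these data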;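 note: 0% = plate neutral control median and 100% = total signal loss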
ERAP1 inh: blocks human ERAP1 aminopeptidase activity. Q9NZ08. recombinant ERAP1, Leu-AMC fluorescence, 60 min. inhibition, % at 10.7 µM. hit rate 0.15% among 340,000. AID 652197;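 active = mean replicate inhibition of at least 30%, or all replicates individually reaching that 30% level; inactive = mean below 30% and not every replicate reaching it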;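 note: 0% = neutral control wells and 100% = L-leucinethiol positive control wells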
E-sel inducer: induces E-selectin expression in human endothelial cells | HUVEC E-selectin immunofluorescence imaging; normalized: neutral wells 0, TNF-alpha wells 100 | hit rate 0.37% among 260,000 | P16581 | AID 686992 | activation, % at 7.58 µM;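 active = mean E-selectin-positive cell signal at least 10% of the positive control, reached in at least 60% of replicates, without over 20% cell loss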
Target sequence (P16581 whole entry, looked up): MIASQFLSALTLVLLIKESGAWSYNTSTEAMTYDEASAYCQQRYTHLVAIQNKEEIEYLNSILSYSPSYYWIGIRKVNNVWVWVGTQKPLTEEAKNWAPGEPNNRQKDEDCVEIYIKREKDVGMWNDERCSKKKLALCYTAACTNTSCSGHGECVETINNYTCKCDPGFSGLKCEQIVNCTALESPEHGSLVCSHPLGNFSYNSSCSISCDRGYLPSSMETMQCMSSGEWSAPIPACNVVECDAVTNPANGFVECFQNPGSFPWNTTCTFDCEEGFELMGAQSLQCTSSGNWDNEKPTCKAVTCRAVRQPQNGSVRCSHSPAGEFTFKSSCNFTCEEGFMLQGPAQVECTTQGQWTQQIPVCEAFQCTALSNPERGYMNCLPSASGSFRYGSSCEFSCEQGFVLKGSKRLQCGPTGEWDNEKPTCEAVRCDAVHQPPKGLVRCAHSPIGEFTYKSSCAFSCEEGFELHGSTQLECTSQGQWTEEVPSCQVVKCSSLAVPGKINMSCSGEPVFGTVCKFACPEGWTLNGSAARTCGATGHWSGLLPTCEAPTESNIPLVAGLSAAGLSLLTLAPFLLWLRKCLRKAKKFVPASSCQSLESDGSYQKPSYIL
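material = human umbilical vein endothelial cells (HUVEC), E-selectin induction | quantity = 3,000 cells/well | medium = EGM-2 growth medium on 0.1% gelatin-coated wells | technique = immunofluorescence imaging | read-out basis = % PE-positive cells | control set = TNF-alpha positive control, DMSO neutral control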
rRNA inh HTS: inhibits bacterial ribosomal RNA function over humanized ribosomes; E. coli WT GFP vs humanized-ribosome RFP mutants, fluorescence, 24 h; active compounds read low; DMSO median 0, no signal -100; GFP signal change (wild-type ribosome), % (concentration not given with the values); hit rate 1.6% among 350,000; AID 720706;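 active = significant combined selectivity score with lowered wild-type GFP, culture density cut under 30%, mutant RFP and density less affected; inactive = any of these conditions unmet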
S100A4 MyoIIA: inhibitors of human S100A4 binding to myosin IIA peptide | P26447 | S100A4/TAMRA-MyoIIA peptide fluorescence polarization | inhibition, % at 10.7 µM | hit rate 0.14% among 360,000 | AID 652163;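 active = mean inhibition of at least 70% across replicates, with every replicate also reaching that level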
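Material: S100A4 monomer protein | Medium: HEPES pH 7.2 with CaCl2, KCl, NaCl, DTT, Triton | Reagent: Labelled myosin peptide probe, 5 nM | Doses: One dose per compound | Times: 5 min incubation before reading | Benchmarks: Neutral control DMSO, positive control TFP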
SIRT5 block: sirtuin-5 (human) deacylase inhibition; AID 652115; inhibition, % at 15 µM; Purified SirT5, succinyl-peptide AMC, trypsin-coupled fluorescence; Q9NXA8; hit rate 1.1% among 330,000; in the data active = inhibition above about 15%
Numbers without * were called inactive; ? = inconclusive; . = no result given.

SMILES	AF4-AF9 inh	ERAP1 inh	E-sel inducer	rRNA inh HTS	S100A4 MyoIIA	SIRT5 block
CCCCCNC(=O)C(c1cc2ccccc2o1)n1c(=O)c(-c2ccccc2)nc2ccccc21 (centres undefined)	.	-1	0	.	0	19*
C[C@H](CO)N1C[C@H](C)[C@H](CN(C)S(=O)(=O)c2ccc(Cl)cc2)OCCCC[C@H](C)Oc2ccc(NC(=O)Nc3ccc4c(c3)OCO4)cc2C1=O	-1	-4	0	3	-5	21*
C[C@@H]1CN([C@H](C)CO)C(=O)c2cc(NS(=O)(=O)c3ccc(Cl)cc3)ccc2O[C@H]1CN(C)Cc1ccncc1	-1	3	-10	-8	25	0
CN1C(=O)NC(c2ccccc2[N+](=O)[O-])C2=C1CC(C)(C)CC2=O (centres undefined)	-5	2	.	-1	-3	0
COc1ccc(S(=O)(=O)N(C)C[C@@H]2Oc3ccc(NC(=O)CCC(F)(F)F)cc3C(=O)N([C@H](C)CO)C[C@H]2C)cc1	2	1	0	0	-1	34*
CCOC(=O)CSc1nc2c(sc(=S)n2-c2ccc(OCC)cc2)c(=O)[nH]1	-2	5	0	.	2	-1
CCCN(C)C[C@H]1Oc2cc(-c3cccc(OC)c3)ccc2S(=O)(=O)N([C@@H](C)CO)C[C@H]1C	2	1	0	-2	3	-1
O=C(CCl)NNC(=O)c1c(O)c2ccccc2[nH]c1=O	.	4	.	-15	1	1
C[C@H](CO)N1C[C@H](C)[C@H](CN(C)Cc2ccc(C(F)(F)F)cc2)OCCCC[C@H](C)Oc2ccc(NS(=O)(=O)c3cccs3)cc2C1=O	6	1	0	-3	4	13
C[C@H]1CN([C@@H](C)CO)C(=O)c2cccc(NC(=O)Nc3ccc(F)cc3)c2O[C@H]1CN(C)CC1CCCCC1	1	5	34*	0	-7	-23
Cc1nc2ccccn2c1C(=O)N/N=C/c1ccccc1	1	-1	1	2	-1	-3
Cc1cc(NC(=O)COC(=O)c2ccccc2S(=O)(=O)N(C)c2ccccc2)no1	1	1	.	-33*	-2	-2
COc1cc(OC)cc(C(=O)N[C@H](C(=O)OCC(=O)Nc2ccc(C(C)C)cc2)C(C)C)c1	1	19	64*	1	2	-5
CC(C)c1ccc2[nH]c3c(c2c1)[C@@H]1CCN2C(=O)CCC[C@H](C3)[C@H]12	?	4	0	-21	-9	35*
CC=Cc1ccc2n(c1=O)C[C@H]1[C@H](CO)[C@@H](C(=O)N(C)C)N(Cc3cccc(F)c3)[C@@H]21 (mixture of isomers)	-1	-3	0	-1	5	2
C[C@H](CO)N1C[C@H](C)[C@H](CN(C)Cc2ccc(F)cc2)Oc2ncc(C3=CCCC3)cc2C1=O	-3	-4	0	-2	7	1
CC(=O)N1[C@@H]2Cn3c(ccc(/C=C/c4ccccc4)c3=O)[C@H]1[C@@H](C(=O)N(C)C)[C@@H]2CO	0	8	0	-2	0	-93
CC(=O)Nc1ccc2c(c1)CC(=O)N(C)C[C@H](C)[C@H](CN(C)C(=O)NC(C)C)O2	.	.	.	1	.	.
C#Cc1cccc(C(=O)N2CCCC(Nc3cccc(F)c3)C2)c1 (centres undefined)	1	-4	0	-33*	-3	-1
CCOC(=O)c1sc2nc(N3CCOCC3)c3c(c2c1N)CCC3	.	.	-1	.	.	.
Cc1ccc(NC(=O)C2C3C=CC4(O3)C2C(=O)N(CCCN2CCCC(C)C2)C4C(=O)NC2CCCCC2)cc1 (centres undefined)	3	-2	0	8	-5	17*
Cc1c(C(=O)OCC(=O)N(C)Cc2ccccc2)oc2ccccc12	8	-1	-3	-32	-5	-3

Compound activity deposited in PubChem BioAssay by Broad Institute.
